Measured values: ChEMBL document CHEMBL1144824, “Oximes: metabolic activation and structure-allergenic activity relationships” (J Med Chem, 2008)

Tests used:
Mus musculus [1] = test: Dermal toxicity in CBA/Ca mouse assessed as skin sensitization stimulation index by measuring increase in [3H]thymidine incorporation at 0.1% w/v administered on ear dorsum by local lymph node assay relative to control; format: organism-based, Skin of body; settings: in vivo, topical_or_ocular
Outline: (§1)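 Female CBA/Ca mice, 8 weeks, n = 3 or 4 per group, 25 µL of test compound in vehicle per OECD 429 LLNA; vehicle-only controls. Day 5: 250 µL PBS with 20 µCi [3H]thymidine i.v. After 5 h, draining auricular nodes were pooled per group, cells suspended and counted by β-scintillation. SI = mean dpm/node of test group over control; SI above 3 counted positive.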

Mus musculus [2] = test: Dermal toxicity in CBA/Ca mouse assessed as skin sensitization stimulation index by measuring increase in [3H]thymidine incorporation at 1% w/v administered on ear dorsum by local lymph node assay relative to control; format: organism-based, Skin of body; settings: in vivo, topical_or_ocular; outline: as §1
Mus musculus [3] = test: Dermal toxicity in CBA/Ca mouse assessed as skin sensitization stimulation index by measuring increase in [3H]thymidine incorporation at 5% w/v administered on ear dorsum by local lymph node assay relative to control; format: organism-based, Skin of body; settings: in vivo, topical_or_ocular; outline: as §1
[4] = Dermal toxicity in CBA/Ca mouse assessed as skin sensitization stimulation index by measuring increase in [3H]thymidine incorporation at 10% w/v administered on ear dorsum by local lymph node assay relative to control; set-up: species or system Skin of body; settings: in vivo, topical_or_ocular; outline: as §1
Mus musculus [5] = test: Dermal toxicity in CBA/Ca mouse assessed as skin sensitization stimulation index by measuring increase in [3H]thymidine incorporation at 20% w/v administered on ear dorsum by local lymph node assay relative to control; format: organism-based, Skin of body; settings: in vivo, topical_or_ocular; outline: as §1
Mus musculus [6] = organism: Mus musculus; test: Dermal toxicity in CBA/Ca mouse assessed as drug level inducing 3 times increase in skin sensitization stimulation index by measuring [3H]thymidine incorporation relative to control; format: organism-based; settings: in vivo
Outline: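 Local lymph node assay per OECD Guideline 429 in female CBA/Ca mice, 8 weeks old, groups of 3 or 4. Each mouse got 25 µL of test compound in vehicle; controls got vehicle alone. Five days after first treatment, mice were dosed i.v. with 20 µCi [3H]thymidine in PBS. Auricular lymph nodes were pooled per group 5 h later and counted by β-scintillation. Value is the concentration giving SI (test/control) of 3.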

Compound | Activity (Mus musculus [1]) | Activity (Mus musculus [2]) | Activity (Mus musculus [3]) | Activity [4] | Activity (Mus musculus [5]) | Activity (Mus musculus [6]) [mM]
CC1=CCCC/C1=N\O | 1 | 2.36 | 5.03 | 7.91 | 11.3 | 160
O/N=C\c1ccccc1 | 1.75 | 1.8 | 1.55 | 2.33 | 2.56 | > 1700
O/N=C1/C=CCCC1 | 1.54 | 4.1 | 7.6 |  |  | 55
CC1=C/C(=N/O)CCC1 | 0.76 | 2.1 | 5.06 | 5.34 | 7.3 | 180
C/C=C/C(CC)=N/O | 0.99 | 0.99 | 1.69 | 3.34 | 6.62 | 790
CC1=C(C)/C(=N/O)CCC1 | 1.1 | 1.24 | 1.43 | 1.16 | 1.3 | > 1400
ON=C1CCCCC1 [CYCLOHEXANONE OXIME] | 0.96 | 0.9 | 0.77 | 1.17 | 0.84 | > 1800
